Measurements published in ChEMBL document CHEMBL1139313, “Synthesis and antimalarial activity of new 4-amino-7-chloroquinolyl amides, sulfonamides, ureas and thioureas” (Bioorg Med Chem, 2009).
pIC50: −log10 of the molar value.

How the values were obtained:
Plasmodium falciparum [1] = test: Antimalarial activity against chloroquine-resistant Plasmodium falciparum Dd2 after 72 hrs; format: functional, organism-based; details: Dd2, 72 h
How it was run: (§1)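 SYBR Green I growth assay. Sorbitol-synchronized P. falciparum cultures (>95% ring stage) at final 1% hematocrit and 0.5% parasitemia, exposed to drug dilutions in complete medium for 72 h at 37 °C. Dye added, then 1 h at 37 °C; fluorescence read at 490 nm excitation / 530 nm emission. Each dilution run in triplicate; IC50 averaged over ≥2 separate assays. RI relates Dd2 IC50 to HB3 IC50.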

Plasmodium falciparum [2] = test: Antimalarial activity against chloroquine-sensitive Plasmodium falciparum HB3 after 72 hrs; format: functional, organism-based; details: HB3, 72 h; how it was run: as §1
[3] = Resistant index, IC50 for chloroquine-resistant Plasmodium falciparum Dd2 to IC50 for chloroquine-sensitive Plasmodium falciparum HB3; format: functional; how it was run: as §1

O=C(NCCCNc1ccnc2cc(Cl)ccc12)c1ccccc1Nc1cccc2ccccc12
pIC50 (Plasmodium falciparum [1]): < 6.00
pIC50 (Plasmodium falciparum [2]): < 6.00

CCN(CC)CCC(=O)NCCCCCNc1ccnc2cc(Cl)ccc12
pIC50 (Plasmodium falciparum [1]): 6.17
Ratio IC50 [3]: 41.2
pIC50 (Plasmodium falciparum [2]): 7.80

CN(C)c1ccc(NC(=S)NCCCNc2ccnc3cc(Cl)ccc23)c2ccccc12
pIC50 (Plasmodium falciparum [1]): 6.22
Ratio IC50 [3]: 2.1
pIC50 (Plasmodium falciparum [2]): 6.54

O=C(NCCCNc1ccnc2cc(Cl)ccc12)c1ccccc1Sc1ccccc1
pIC50 (Plasmodium falciparum [1]): < 6.00
pIC50 (Plasmodium falciparum [2]): < 6.00

CCN(CCCNc1ccnc2cc(Cl)ccc12)CCNS(=O)(=O)c1cccc2c(N(C)C)cccc12
pIC50 (Plasmodium falciparum [1]): 6.39
Ratio IC50 [3]: 3.6
pIC50 (Plasmodium falciparum [2]): 6.94

O=C(NCCCNc1ccnc2cc(Cl)ccc12)c1cc(C(F)(F)F)cc(C(F)(F)F)c1
pIC50 (Plasmodium falciparum [1]): 6.63
Ratio IC50 [3]: 1.6
pIC50 (Plasmodium falciparum [2]): 6.84

CCN(CCCCCNc1ccnc2cc(Cl)ccc12)CCNS(=O)(=O)c1cccc2c(N(C)C)cccc12
pIC50 (Plasmodium falciparum [1]): 6.94
Ratio IC50 [3]: 1.7
pIC50 (Plasmodium falciparum [2]): 7.15

O=C(NCCCNc1ccnc2cc(Cl)ccc12)c1ccc(F)cc1NCc1ccccc1
pIC50 (Plasmodium falciparum [1]): 6.52
pIC50 (Plasmodium falciparum [2]): < 6.00

CCN(CCNc1ccnc2cc(Cl)ccc12)CCNS(=O)(=O)c1cccnc1
pIC50 (Plasmodium falciparum [1]): 6.29
Ratio IC50 [3]: 4.1
pIC50 (Plasmodium falciparum [2]): 6.91

CCN(CCNC(=O)c1ccc(F)cc1NCc1ccccc1)CCNc1ccnc2cc(Cl)ccc12
pIC50 (Plasmodium falciparum [1]): 6.70
Ratio IC50 [3]: 2.5
pIC50 (Plasmodium falciparum [2]): 7.10

O=S(=O)(NCCCNc1ccnc2cc(Cl)ccc12)c1ccc(Oc2ccccc2)nc1
pIC50 (Plasmodium falciparum [1]): < 6.00
pIC50 (Plasmodium falciparum [2]): < 6.00

O=S(=O)(NCCCNc1ccnc2cc(Cl)ccc12)c1cccc2cccnc12
pIC50 (Plasmodium falciparum [1]): 6.22
Ratio IC50 [3]: 1.3
pIC50 (Plasmodium falciparum [2]): 6.34

CCN(CCNc1ccnc2cc(Cl)ccc12)CCNS(=O)(=O)c1ccc(Oc2ccccc2)nc1
pIC50 (Plasmodium falciparum [1]): 6.56
Ratio IC50 [3]: 2
pIC50 (Plasmodium falciparum [2]): 6.85

O=C(CCc1nc2ccccc2[nH]1)NCCCNc1ccnc2cc(Cl)ccc12
pIC50 (Plasmodium falciparum [1]): < 6.00
pIC50 (Plasmodium falciparum [2]): 6.12

CCN(CCCC(C)Nc1ccnc2cc(Cl)ccc12)CCNS(=O)(=O)c1cccc2c(N(C)C)cccc12 (stereo not given)
pIC50 (Plasmodium falciparum [1]): 6.59
Ratio IC50 [3]: 1.2
pIC50 (Plasmodium falciparum [2]): 6.66

CCN(CC)CCC(=O)NCCCNc1ccnc2cc(Cl)ccc12
pIC50 (Plasmodium falciparum [1]): 6.25
Ratio IC50 [3]: 24.4
pIC50 (Plasmodium falciparum [2]): 7.64

COc1ccc(NC(=O)NCCCNc2ccnc3cc(Cl)ccc23)cc1
pIC50 (Plasmodium falciparum [1]): 6.22
Ratio IC50 [3]: 1.9
pIC50 (Plasmodium falciparum [2]): 6.50

CN1CCOc2cc(S(=O)(=O)NCCCNc3ccnc4cc(Cl)ccc34)ccc21
pIC50 (Plasmodium falciparum [1]): < 6.00
pIC50 (Plasmodium falciparum [2]): 6.02

COc1ccc(NC(=S)NCCCNc2ccnc3cc(Cl)ccc23)cc1
pIC50 (Plasmodium falciparum [1]): 6.45
Ratio IC50 [3]: 1.5
pIC50 (Plasmodium falciparum [2]): 6.64

O=C(NCCCNc1ccnc2cc(Cl)ccc12)c1ccccc1SC1CCCCC1
pIC50 (Plasmodium falciparum [1]): < 6.00
pIC50 (Plasmodium falciparum [2]): < 6.00

CCN(CCNC(=O)C(F)(F)C(F)(F)C(F)(F)C(F)(F)C(F)(F)C(F)(F)C(F)(F)F)CCNc1ccnc2cc(Cl)ccc12
pIC50 (Plasmodium falciparum [1]): 7.06
Ratio IC50 [3]: 1.2
pIC50 (Plasmodium falciparum [2]): 7.14

O=C(NCCCNc1ccnc2cc(Cl)ccc12)c1ccccc1NCCc1ccccc1
pIC50 (Plasmodium falciparum [1]): < 6.00
pIC50 (Plasmodium falciparum [2]): < 6.00

CN(C)c1ccc(NC(=O)NCCCNc2ccnc3cc(Cl)ccc23)cc1
pIC50 (Plasmodium falciparum [1]): 6.17
Ratio IC50 [3]: 1.6
pIC50 (Plasmodium falciparum [2]): 6.36

O=C(NCCCNc1ccnc2cc(Cl)ccc12)c1cccnc1
pIC50 (Plasmodium falciparum [1]): < 6.00
pIC50 (Plasmodium falciparum [2]): < 6.00

CCN(CCNc1ccnc2cc(Cl)ccc12)CCNS(=O)(=O)c1ccc2c(c1)OCCN2C
pIC50 (Plasmodium falciparum [1]): 6.54
Ratio IC50 [3]: 1.7
pIC50 (Plasmodium falciparum [2]): 6.77

O=C(NCCCNc1ccnc2cc(Cl)ccc12)c1ccc(O)nc1
pIC50 (Plasmodium falciparum [1]): < 6.00
pIC50 (Plasmodium falciparum [2]): < 6.00

CCN(CC)CCC(=O)NCCCCNc1ccnc2cc(Cl)ccc12
pIC50 (Plasmodium falciparum [1]): < 6.00
pIC50 (Plasmodium falciparum [2]): 7.54

CCN(CCNc1ccnc2cc(Cl)ccc12)CCNS(=O)(=O)c1cccc2c(N(C)C)cccc12
pIC50 (Plasmodium falciparum [1]): 7.64
Ratio IC50 [3]: 1.3
pIC50 (Plasmodium falciparum [2]): 7.74

CCN(CCNC(=O)c1c(F)c(F)c(F)c(F)c1F)CCNc1ccnc2cc(Cl)ccc12
pIC50 (Plasmodium falciparum [1]): 6.50
Ratio IC50 [3]: 2.7
pIC50 (Plasmodium falciparum [2]): 6.93

COc1cc([N+](=O)[O-])ccc1NC(=O)NCCCNc1ccnc2cc(Cl)ccc12
pIC50 (Plasmodium falciparum [1]): < 6.00
pIC50 (Plasmodium falciparum [2]): 6.55

CCN(CC)CCC(=O)NCCCCCCNc1ccnc2cc(Cl)ccc12
pIC50 (Plasmodium falciparum [1]): 6.41
Ratio IC50 [3]: 12.9
pIC50 (Plasmodium falciparum [2]): 7.55

CCN(CCNC(=O)C(F)(F)C(F)(F)C(F)(F)F)CCNc1ccnc2cc(Cl)ccc12
pIC50 (Plasmodium falciparum [1]): 6.25
Ratio IC50 [3]: 3.1
pIC50 (Plasmodium falciparum [2]): 6.74

COc1cc([N+](=O)[O-])ccc1NC(=S)NCCCNc1ccnc2cc(Cl)ccc12
pIC50 (Plasmodium falciparum [1]): 6.10
Ratio IC50 [3]: 3.9
pIC50 (Plasmodium falciparum [2]): 6.68

CC(C)(C)OC(=O)N1CCC[C@H]1C(=O)NCCCNc1ccnc2cc(Cl)ccc12
pIC50 (Plasmodium falciparum [1]): < 6.00
pIC50 (Plasmodium falciparum [2]): < 6.00

CCN(CCCCCCNc1ccnc2cc(Cl)ccc12)CCNS(=O)(=O)c1cccc2c(N(C)C)cccc12
pIC50 (Plasmodium falciparum [1]): 6.83
Ratio IC50 [3]: 0.5
pIC50 (Plasmodium falciparum [2]): 6.57

CCN(CCCCNc1ccnc2cc(Cl)ccc12)CCNS(=O)(=O)c1cccc2c(N(C)C)cccc12
pIC50 (Plasmodium falciparum [1]): 6.90
Ratio IC50 [3]: 1.5
pIC50 (Plasmodium falciparum [2]): 7.09

CN(C)c1cccc(C(=O)NCCCNc2ccnc3cc(Cl)ccc23)c1
pIC50 (Plasmodium falciparum [1]): 6.10
Ratio IC50 [3]: 1.8
pIC50 (Plasmodium falciparum [2]): 6.35

CC(C)(C)OC(=O)N[C@@H](CCCCNC(=O)OCc1ccccc1)C(=O)NCCCNc1ccnc2cc(Cl)ccc12
pIC50 (Plasmodium falciparum [1]): < 6.00
pIC50 (Plasmodium falciparum [2]): 6.04

CCN(CC)CCC(=O)NCCNc1ccnc2cc(Cl)ccc12
pIC50 (Plasmodium falciparum [1]): 6.12
Ratio IC50 [3]: 24.1
pIC50 (Plasmodium falciparum [2]): 7.49

CN(C)c1ccc(NC(=S)NCCCNc2ccnc3cc(Cl)ccc23)cc1
pIC50 (Plasmodium falciparum [1]): 6.32
Ratio IC50 [3]: 1.8
pIC50 (Plasmodium falciparum [2]): 6.57

CCN(CCNC(=O)c1cc(C(F)(F)F)cc(C(F)(F)F)c1)CCNc1ccnc2cc(Cl)ccc12
pIC50 (Plasmodium falciparum [1]): 6.86
Ratio IC50 [3]: 1.4
pIC50 (Plasmodium falciparum [2]): 7.01

CC(C)(C)OC(=O)N[C@H](Cc1c[nH]c2ccccc12)C(=O)NCCCNc1ccnc2cc(Cl)ccc12
pIC50 (Plasmodium falciparum [1]): 6.12
Ratio IC50 [3]: 1.5
pIC50 (Plasmodium falciparum [2]): 6.30

CCN(CCNc1ccnc2cc(Cl)ccc12)CCNS(=O)(=O)c1cccc2cccnc12
pIC50 (Plasmodium falciparum [1]): 6.35
Ratio IC50 [3]: 1.4
pIC50 (Plasmodium falciparum [2]): 6.51

O=C(NCCCNc1ccnc2cc(Cl)ccc12)c1c(F)c(F)c(F)c(F)c1F
pIC50 (Plasmodium falciparum [1]): 6.29
Ratio IC50 [3]: 1.9
pIC50 (Plasmodium falciparum [2]): 6.56

COc1ccccc1NC(=O)NCCCNc1ccnc2cc(Cl)ccc12
pIC50 (Plasmodium falciparum [1]): 6.27
Ratio IC50 [3]: 1.5
pIC50 (Plasmodium falciparum [2]): 6.44

O=C(NCCCNc1ccnc2cc(Cl)ccc12)C(F)(F)C(F)(F)C(F)(F)F
pIC50 (Plasmodium falciparum [1]): 6.56
Ratio IC50 [3]: 1.2
pIC50 (Plasmodium falciparum [2]): 6.63

CN(C)c1cccc2c(S(=O)(=O)NCCCNc3ccnc4cc(Cl)ccc34)cccc12
pIC50 (Plasmodium falciparum [1]): 6.02
Ratio IC50 [3]: 1.3
pIC50 (Plasmodium falciparum [2]): 6.12

O=C(NCCCNc1ccnc2cc(Cl)ccc12)C(F)(F)C(F)(F)C(F)(F)C(F)(F)C(F)(F)C(F)(F)C(F)(F)F
pIC50 (Plasmodium falciparum [1]): 6.71
Ratio IC50 [3]: 1.2
pIC50 (Plasmodium falciparum [2]): 6.78

CC(C)(C)OC(=O)N[C@@H](Cc1c[nH]c2ccccc12)C(=O)NCCCNc1ccnc2cc(Cl)ccc12
pIC50 (Plasmodium falciparum [1]): < 6.00
pIC50 (Plasmodium falciparum [2]): 6.32

Nc1ccc(N)c(C(=O)NCCCNc2ccnc3cc(Cl)ccc23)c1
pIC50 (Plasmodium falciparum [1]): 6.19
Ratio IC50 [3]: 3.6
pIC50 (Plasmodium falciparum [2]): 6.75
